ROMK primary – human ROMK K+ channel modulation, primary screen; P48048; Tet-inducible ROMK, thallium flux fluorescence; actives lie on both sides; B-score at 10 µM; actives 2% (n = 130,000);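 active = signal ratio slope over the read window, or its plate-corrected B-score, at least 3 SD from the plate mean, either direction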;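 note: B-score of the F/F0 ratio slope over 7 to 12 s after thallium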
Target sequence (P48048 whole entry, looked up): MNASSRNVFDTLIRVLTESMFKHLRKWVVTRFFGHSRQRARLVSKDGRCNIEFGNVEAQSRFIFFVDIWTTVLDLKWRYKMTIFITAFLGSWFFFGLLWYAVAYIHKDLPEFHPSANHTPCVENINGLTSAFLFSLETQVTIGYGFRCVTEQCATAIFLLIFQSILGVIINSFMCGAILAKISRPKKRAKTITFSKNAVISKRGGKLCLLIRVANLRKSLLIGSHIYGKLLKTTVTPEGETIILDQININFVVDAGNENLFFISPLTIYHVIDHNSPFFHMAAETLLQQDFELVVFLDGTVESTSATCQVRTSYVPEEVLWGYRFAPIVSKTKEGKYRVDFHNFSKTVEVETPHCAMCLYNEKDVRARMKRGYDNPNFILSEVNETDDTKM
Calb biofilm kill – mixtures killing C. albicans biofilm; C. albicans biofilm persisters + clotrimazole, fluorescence viability; primary screen in compound mixtures of four per well; actives 0.02% (n = 120,000); inhibition, % at 7.6 µM;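 active = inhibition above 30.3% in the primary screen of four-compound pools, then above 30% when the compound was retested; inconclusive = passed the primary limit but could not be retested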;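 note: compounds exposed to preformed 24 h biofilms for 48 h; 0% = untreated biofilm control and 100% = clotrimazole plus chlorhexidine kill blank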
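Incubation: 24 h biofilm formation, then 48 h compound exposure, 37 °C | Material: C. albicans biofilms | Buffer or medium: RPMI/MOPS medium, pH 7.0 | Measured by: 2-h Alamar Blue fluorescence, 535/590 nm excitation/emission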
ROMK retest – human ROMK channel modulation, retest confirmation | AID 1917 | ROMK thallium flux, fluorescence ratio; stronger effect = lower value | normalized thallium flux (F/F0 slope) at 10 µM | actives 54% (n = 3,000) | shares compounds with ROMK primary;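 active = Flux at 10 µM at least 3 SD below or above vehicle control mean in one or both replicates; inconclusive = no clear call, values can overlap the other calls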
An asterisk follows results filed as active. Shown is part of a subset that was picked to be rich in hits.

Screening COc1ccc(C2SCC(=O)Nc3c2c(C)nn3-c2ccccc2)cc1 (stereo not drawn) returned ROMK primary 0.32.
For CC1CCN(CC(=O)c2ccc3c(c2)OCCO3)CC1 the results were ROMK primary -0.012 and Calb biofilm kill 3.
Screening COc1cccc(NP(=O)(Oc2ccc(Cl)cc2)Oc2ccc(Cl)cc2)c1 returned ROMK primary 1.3 and Calb biofilm kill -13.
For CCOC(=O)C1=C(N)Oc2cc(C)oc(=O)c2C12C(=O)N1c3c(cccc32)C(C)CC1(C)C (stereo not drawn) the results were ROMK primary -4.8* and ROMK retest 0.06*.
For O=C(CN1CC=C(c2ccccc2)CC1)Nc1cc(Cl)ccc1Cl the results were ROMK primary -0.51 and Calb biofilm kill 11.
CCOc1cccc(OCC)c2c(C)[n+](CC3CCCO3)c(C)c1-2 (stereo not drawn) was read as ROMK primary -0.0036.
`COc1cc2c(cc1OC)[C@@H]1C(=O)c3ccc4c(c3O[C@@H]1CO2)C[C@H](C(C)C)O4` gave Calb biofilm kill -12 and ROMK retest 0.064*.
Screening CCn1ccnc1CN1CCCC(C(=O)c2ccc(SC)cc2)C1 (stereo not drawn) returned ROMK primary -0.87 and Calb biofilm kill 10.
`OC(COCc1ccc(Cl)cc1)CN1CC=C(c2ccccc2)CC1` (stereo not drawn) gave ROMK primary -3.3* and ROMK retest 0.06*.
CCn1c(O)c(C=Nc2ccc(N3CCOCC3)cc2)c(=O)n(CC)c1=S was read as ROMK primary -6.6* and ROMK retest 0.045*.
`CCn1c(O)c(C=Nc2ccc(N3CCOCC3)c(Br)c2)c(=O)n(CC)c1=S` gave ROMK primary -5.3* and ROMK retest 0.079.
Screening CC(C)NC(C)C(=O)C12CC3CC(CC(C3)C1)C2 (stereo not drawn) returned ROMK primary 1.6* and ROMK retest inconclusive.
`CCn1c(O)c(/C=N/N2CCOCC2)c(=O)n(CC)c1=S` gave Calb biofilm kill 9.
Screening Nc1ccc2cc(Br)ccc2c1 returned ROMK primary 0.15 and Calb biofilm kill 19.
COc1ccccc1OP(=O)(Nc1cccnc1)Oc1ccccc1OC was read as Calb biofilm kill 6 and ROMK retest 0.062*.
`O=c1c2cc([N+](=O)[O-])ccc2nc(CN2CCOCC2)n1-c1ccccc1F` gave ROMK primary 0.67.
For C/C(=N\NP(=S)(c1ccccc1)c1ccccc1)c1ccc(O)cc1O the results were Calb biofilm kill 21.
For O=c1[nH]c(=O)n(-c2ccccc2)c(O)c1/C=C1/C(c2ccccc2)=Nc2ccccc21 the results were ROMK primary -5.4*, Calb biofilm kill 13 and ROMK retest 0.055*.
For CCOc1cc(CNC(C)C(O)c2ccccc2)cc(Cl)c1OCC (stereo not drawn) the results were ROMK primary -2.8*, Calb biofilm kill 9 and ROMK retest 0.059*.
For CCCC(C)n1[nH]c(=O)c2c1NC(=O)CSC2c1ccc(OC)cc1 (stereo not drawn) the results were ROMK primary 2.3* and ROMK retest inconclusive.
For CCOC(=O)c1c(C)n(Cc2ccccc2)c2ccc(OCC(O)Cn3nc(C)cc3C)cc12 (stereo not drawn) the results were Calb biofilm kill 19.
Screening Cc1cccc(-n2c(-c3ccco3)nc3ccccc3c2=O)c1C returned Calb biofilm kill 9.
`O=C(c1ccc2c(=O)n(Cc3ccc4c(c3)OCO4)c(=S)[nH]c2c1)N1CCC2(CC1)OCCO2` gave ROMK primary 0.48.
Screening C[C@@H]1O[C@@H](O[C@H]2C[C@@H](O)[C@]3(CO)[C@H]4[C@H](O)C[C@]5(C)[C@@H](C6COC(=O)C6)CC[C@]5(O)[C@@H]4CC[C@]3(O)C2)[C@H](O)[C@H](O)[C@H]1O (stereo partly drawn) returned Calb biofilm kill 14 and ROMK retest 0.064*.
For O=C1OCc2cc(N=Nc3c(O)[nH]c(=O)[nH]c3=O)ccc21 the results were ROMK primary -0.072 and Calb biofilm kill 18.
Screening CC1CCN(CC(=O)c2ccccc2Cl)CC1 returned Calb biofilm kill 21.
For CCC(=Nc1cccc(C(F)(F)F)c1)c1c(O)n(C)c(=O)n(C)c1=O the results were Calb biofilm kill 8.
For Cc1ccc2c(c1)C1CN(C)CCC1N2C(=S)Nc1cccnc1 (stereo not drawn) the results were ROMK primary 0.14 and Calb biofilm kill 12.
Screening O=C(O)c1cccc(N=Nc2c(O)[nH]c(=O)[nH]c2=O)c1 returned ROMK primary -0.21 and Calb biofilm kill 0.
COc1cc(/C=C/[N+](=O)[O-])ccc1O was read as ROMK primary -7*, Calb biofilm kill 15 and ROMK retest 0.051*.
Screening CC(NCc1ccc(Cl)c(Cl)c1)C(O)c1ccccc1 (stereo not drawn) returned ROMK primary -2.6.
NNP(=O)(CC(=O)c1ccccc1)c1ccccc1 (stereo not drawn) was read as ROMK primary -0.05 and Calb biofilm kill 14.
Screening CSc1nnc(OC(=O)N(C)C)n1-c1ccc(Cl)cc1 returned Calb biofilm kill 16.
For CCOC(=O)C1=C(N)OC(C)=C(C(=O)OCCOC)C12C(=O)Nc1ccccc12 (stereo not drawn) the results were ROMK primary 0.38.
`CCCCn1c(O)c(/C=C2/C=CC=N2)c(=O)[nH]c1=O` gave Calb biofilm kill 20.
For Nc1nonc1C(=O)N/N=C/c1ccc([N+](=O)[O-])o1 the results were ROMK primary -0.62 and Calb biofilm kill 12.
Screening CCN(CC)c1ccc(/C=C/[N+](=O)[O-])cc1 returned Calb biofilm kill 11.
O=c1[nH]c2ccccc2c(=O)n1-c1ccc(Cl)cc1Cl was read as ROMK primary 0.036 and Calb biofilm kill 17.
C=CCN1C(=O)/C(=C/c2ccc(N3CCOCC3)o2)C(=O)NC1=S was read as Calb biofilm kill -3.
For CCC1(C(=O)c2ccccc2)C2c3ccccc3OC(=O)C21C(C)=O (stereo not drawn) the results were Calb biofilm kill 22.
CCn1c(O)c(C=NCCN2CCOCC2)c(=O)n(CC)c1=S was read as Calb biofilm kill 16.
Screening CCN(CC)c1ccc(/C=C2\C(=O)NC(=S)N(C)C2=O)o1 returned ROMK primary -6.3*, Calb biofilm kill 22 and ROMK retest 0.028*.

From PubChem BioAssay
